Where “and” joins values, the source holds several entries; their conditions need not be identical. Equal values may be shown once.

A short description of series [1]: Biodistribution in rat skin was determined after 30 min of intravenous administration of the compound; [125I]- is used as radioactive isotope. Type of series: ADME, organism-based, Zone of skin. Particulars: in vivo, 0.5 h. In a few lines:
(§1)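 Rats, three per group, under ether anaesthesia, received 10 μCi of [¹²⁵I]-labelled tracer in 0.2 mL saline into the femoral vein. They were killed by cardiac excision under ether at each time point. Organs were removed, weighed and counted. Percent dose per organ was calculated against counts of a 1% aliquot of the injected dose (100-fold diluted) counted at the same time.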

Series [2] can be described thus: Biodistribution in rat spleen was determined after 30 min of intravenous administration of the compound; [125I]- is used as radioactive isotope. Type of series: ADME, organism-based. Particulars: in vivo, 0.5 h. A digest of the protocol: as §1
A short description of series [3]: Biodistribution in rat kidney was determined after 24 hours of intravenous administration of the compound; [125I]- is used as radioactive isotope. Type of series: ADME, organism-based. The note with it: in vivo. In a few lines:
(§2)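 Rats under ether anesthesia, three per group, received 10 μCi tracer in 0.2 mL saline into the femoral vein. They were killed by cardiac excision under ether at each time point. Organs were removed, weighed and counted. Percent dose per organ was calculated against a 1%-of-injected-dose standard counted at the same time.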

Series [4] in a line: Distribution ratio in cortex and cerebellum was determined after 60 min of intravenous administration of the compound; [125I]- is used as radioactive isotope. Type of series: ADME, tissue-based. The note with it: rat, 1 h. A digest of the protocol:
(§3)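 After femoral-vein injection of 10 μCi [¹²⁵I] tracer in 0.2 mL saline under ether anaesthesia (three rats per group), brain regions were dissected, weighed and counted: cortex (frontal plus occipital), hippocampus, hypothalamus and cerebellum. %dose/g was calculated against a diluted injected-dose standard. Ratio = (region − cerebellum)/cerebellum on a %dose/g basis, with cerebellum as the background region.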

Series [5] is described as follows: Biodistribution in rat skin was determined after 6 hours of intravenous administration of the compound; [125I]- is used as radioactive isotope. The format is ADME, organism-based, Zone of skin. Particulars: in vivo. A digest of the protocol: as §1
Series [6] is described as follows: Biodistribution in rat blood was determined after 6 hours of intravenous administration of the compound; [125I]- is used as radioactive isotope. Type of series: ADME, organism-based. The note with it: in vivo. In a few lines: as §2
A short description of series [7]: Biodistribution in rat kidney was determined after 120 min of intravenous administration of the compound; [125I]- is used as radioactive isotope. The note with it: in vivo, 2 h. The format is ADME, organism-based. A digest of the protocol: as §2
A short description of series [8]: Biodistribution in rat heart was determined after 2 min of intravenous administration of the compound; [125I]- is used as radioactive isotope. The note with it: in vivo. The format is ADME, organism-based. A digest of the protocol:
as §2

The nature of series [9]: Biodistribution in rat brain was determined after 240 min of intravenous administration of the compound; [125I]- is used as radioactive isotope. Particulars: in vivo, 4 h. The format is ADME, organism-based. A digest of the protocol:
as §2

Series [10] in a line: Biodistribution in rat skin was determined after 240 min of intravenous administration of the compound; [125I]- is used as radioactive isotope. The format is ADME, organism-based, Zone of skin. The note with it: in vivo, 4 h. A digest of the protocol: as §1
A short description of series [11]: Biodistribution in rat lung was determined after 120 min of intravenous administration of the compound; [125I]- is used as radioactive isotope. The note with it: in vivo, 2 h. Type of series: ADME, organism-based. In a few lines:
as §2

A short description of series [12]: Distribution ratio in hippocampus and cerebellum was determined after 6 hrs of intravenous administration of the compound; [125I]- is used as radioactive isotope. The format is ADME, tissue-based. Particulars: rat. A digest of the protocol:
as §3

A short description of series [13]: Biodistribution in rat kidney was determined after 2 min of intravenous administration of the compound; [125I]- is used as radioactive isotope. Type of series: ADME, organism-based. The note with it: in vivo. A digest of the protocol:
as §2

A short description of series [14]: Biodistribution in rat spleen was determined after 6 hours of intravenous administration of the compound; [125I]- is used as radioactive isotope. Type of series: ADME, organism-based. The note with it: in vivo. In a few lines:
as §1

Series [15] in a line: Regional brain distribution in rat hippocampus was determined after 120 min of intravenous administration of the compound; [125I]- is used as radioactive isotope. The format is ADME, tissue-based. The note with it: in vivo, 2 h. A digest of the protocol:
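Rats, three per group, injected with 10 μCi tracer in 0.2 mL saline via the femoral vein under ether anesthesia and killed by cardiac excision at the stated time. Cortex (frontal plus occipital), striatum, hippocampus, cerebellum and hypothalamus were dissected, weighed and gamma-counted. Values are % dose/g, calculated by comparison with counts of a 100-fold diluted aliquot of the injected dose.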

A short description of series [16]: Distribution ratio in cortex and cerebellum was determined after 11 hrs of intravenous administration of the compound; [125I]- is used as radioactive isotope. Type of series: ADME, tissue-based. Particulars: rat. In a few lines: as §3
Series [17] can be described thus: Biodistribution in rat thyroid was determined after 11 hours of intravenous administration of the compound; [125I]- is used as radioactive isotope. Type of series: ADME, organism-based, Thyroid gland. The note with it: in vivo. In a few lines: as §1

In the case of `CN(C)Cc1ccccc1Oc1ccc(I)cc1N`, the Dose is 11.3% in [1]; 0.84% in series [2]; 0.17% in series [3]; 15.5% in [5]; 3.29% in series [6]; 1.24% in [7]. Further, the Dose in series [8] is 1.51%; in series [9], 0.33%; in series [10] it was 12.6%; in series [11], 0.88%; in [13] it was 4.27%; in series [14] it was 0.11% and 0.05%. The Dose in series [17] stood at 5.15%. The Dose/g is reported as 1.35% in series [4], 1.21% in series [12], 0.65% in series [15] and 0% in series [16].
